Experimental data from ChEMBL document CHEMBL3576834, “Antipodal crambescin A2 homologues from the marine sponge Pseudaxinella reticulata. Antifungal structure-activity relationships” (2015).
Values after ≈ are worked out from the molar mass of the structure shown.

How the values were obtained:
Candida albicans = test: Antifungal activity against Candida albicans ATCC 14503 after 48 hrs by microbroth dilution method; format: functional; conditions: ATCC 14503, 48 h
How it was run: (§1)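 Microbroth dilution in Antibiotic Medium #3. Test agent in DMSO serially diluted 2-fold across 12 wells. Overnight yeast cultures diluted to OD 0.01−0.02 and added to the wells, final volume 200 μL. Incubated at 35 °C for 48 h, then growth read as OD at 600 nm.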

Cryptococcus gattii = test: Antifungal activity against Cryptococcus neoformans var. gattii after 48 hrs by microbroth dilution method; format: functional, Cryptococcus bacillisporus; how it was run: as §1
Nakaseomyces glabratus = test: Antifungal activity against Candida glabrata after 48 hrs by microbroth dilution method; format: functional; how it was run: as §1
Pichia kudriavzevii = test: Antifungal activity against Candida krusei after 48 hrs by microbroth dilution method; format: functional; how it was run: as §1
Staphylococcus aureus = test: Antibacterial activity against Staphylococcus aureus at 80 ug by disk diffusion method; format: functional; conditions: read-out: IZ

CCCCCCC[C@H]1NC(=N)N2CCCC2=C1C(=O)OCCCCNC(=N)N
MIC50 (Candida albicans): 22 µM (≈ 8.64 µg/mL) | MIC90 (Candida albicans): 32 µM (≈ 12.6 µg/mL) | MIC50 (Cryptococcus gattii): 1.2 µM (≈ 0.471 µg/mL) | MIC90 (Cryptococcus gattii): 2.3 µM (≈ 0.903 µg/mL)

CCCCCCCC[C@H]1NC(=N)N2CCCC2=C1C(=O)OCCCCNC(=N)N
MIC50 (Candida albicans): 14 µM (≈ 5.69 µg/mL) | MIC90 (Candida albicans): 26 µM (≈ 10.6 µg/mL) | MIC50 (Cryptococcus gattii): 0.85 µM (≈ 0.346 µg/mL) | MIC90 (Cryptococcus gattii): 2.2 µM (≈ 0.894 µg/mL)

CCCCCCCCC[C@H]1NC(=N)N2CCCC2=C1C(=O)OCCCCNC(=N)N
MIC50 (Candida albicans): 11 µM (≈ 4.63 µg/mL) | MIC90 (Candida albicans): 22 µM (≈ 9.25 µg/mL) | MIC50 (Cryptococcus gattii): 1.1 µM (≈ 0.463 µg/mL) | MIC90 (Cryptococcus gattii): 2.6 µM (≈ 1.09 µg/mL) | MIC50 (Nakaseomyces glabratus): 6.1 µM (≈ 2.57 µg/mL) | MIC90 (Nakaseomyces glabratus): 27 µM (≈ 11.4 µg/mL) | MIC50 (Pichia kudriavzevii): 11 µM (≈ 4.63 µg/mL) | MIC90 (Pichia kudriavzevii): 24 µM (≈ 10.1 µg/mL)

CCCCC[C@H]1NC(=N)N2CCCC2=C1C(=O)OCCCCNC(=N)N
MIC50 (Candida albicans): 39 µM (≈ 14.2 µg/mL) | MIC90 (Candida albicans): 49 µM (≈ 17.9 µg/mL) | MIC50 (Cryptococcus gattii): 2.5 µM (≈ 0.911 µg/mL) | MIC90 (Cryptococcus gattii): 4.9 µM (≈ 1.79 µg/mL) | MIC50 (Nakaseomyces glabratus): 17 µM (≈ 6.2 µg/mL) | MIC90 (Nakaseomyces glabratus): 41 µM (≈ 14.9 µg/mL) | MIC50 (Pichia kudriavzevii): 34 µM (≈ 12.4 µg/mL) | MIC90 (Pichia kudriavzevii): 59 µM (≈ 21.5 µg/mL) | zone of inhibition at 80 µg/disc (Staphylococcus aureus): 8 mm

C[C@@H]1[C@H](O)[C@@H](C)/C=C/C=C/C=C/C=C/C=C/C=C/C=C/[C@H](O[C@@H]2O[C@H](C)[C@@H](O)[C@H](N)[C@@H]2O)C[C@@H]2O[C@](O)(C[C@@H](O)C[C@@H](O)[C@H](O)CC[C@@H](O)C[C@@H](O)CC(=O)O[C@H]1C)C[C@H](O)[C@H]2C(=O)O [AMPHOTERICIN B]
MIC50 (Candida albicans): 0.037 µM (≈ 0.0342 µg/mL) | MIC90 (Candida albicans): 0.29 µM (≈ 0.268 µg/mL) | MIC50 (Cryptococcus gattii): 0.055 µM (≈ 0.0508 µg/mL) | MIC90 (Cryptococcus gattii): 0.12 µM (≈ 0.111 µg/mL) | MIC50 (Nakaseomyces glabratus): 0.098 µM (≈ 0.0906 µg/mL) | MIC90 (Nakaseomyces glabratus): 0.25 µM (≈ 0.231 µg/mL) | MIC50 (Pichia kudriavzevii): 0.17 µM (≈ 0.157 µg/mL) | MIC90 (Pichia kudriavzevii): 0.23 µM (≈ 0.213 µg/mL)
